In assay [1] the target is T1, Adenosine receptor A3 (Homo sapiens, UniProt P0DMS8).
T1 sequence (P0DMS8 whole entry): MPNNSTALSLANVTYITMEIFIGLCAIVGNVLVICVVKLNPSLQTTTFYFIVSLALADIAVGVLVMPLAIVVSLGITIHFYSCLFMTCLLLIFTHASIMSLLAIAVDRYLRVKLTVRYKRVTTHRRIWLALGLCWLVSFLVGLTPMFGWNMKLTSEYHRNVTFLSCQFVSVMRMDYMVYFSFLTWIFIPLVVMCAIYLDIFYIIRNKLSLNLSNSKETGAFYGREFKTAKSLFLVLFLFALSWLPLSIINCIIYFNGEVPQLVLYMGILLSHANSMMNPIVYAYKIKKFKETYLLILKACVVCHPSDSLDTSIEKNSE
The experiment in a line: Displacement of [125I]-I-AB-MECA from recombinant human adenosine A3 receptor expressed in CHO cells after 60 mins by gamma counting analysis. The assay is classed as cell-based.

Assay [2] is described as follows: Antifibrotic activity in C57BL6/J mouse Prox24 cells assessed as inhibition of TGF-beta1-induced COL1A1 mRNA expression incubated for 1 hr followed by TGF-beta1 challenge measured after 6 hrs by real-time PCR analysis. In kind it is functional. In a few lines:
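mProx24 immortalized proximal tubular cells from C57BL6/J mouse kidneys in DMEM, 10% FCS, 37 °C, 5% CO2. Growth-arrested 24 h in 0.15% FCS. Pretreated 1 h with compound in DMEM/0.15% FCS (DMSO stocks 50, 20, 10, 1 mM), then human TGF-β1 5 ng/mL for 6 h. COL1A1 mRNA expressed relative to TGF-β1 alone (1.0). Mean ± SE of three experiments.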

Assay [3] has as its target T2, Adenosine receptor A2a (Homo sapiens, UniProt P29274). Kind of assay: Displacement of [3H]-CGS21680 from human adenosine A2A receptor expressed in HEK293 cells after 60 mins by scintillation counting analysis. The assay is classed as cell-based. In a few lines:
(§1)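 HEK-293 hA2AAR membranes (20 μg) incubated 60 min at 25 °C with 15 nM [3H]CGS21680 and increasing ligand concentrations in 50 mM Tris·HCl pH 7.4, 10 mM MgCl2. Nonspecific binding defined with 10 μM NECA. GF/B filtration, scintillation counting. Ki by Cheng–Prusoff. For weak binders, percent inhibition measured at 10 μM, 3–5 duplicate determinations.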

Assay [4] deals with T3, Adenosine receptor A3 (Homo sapiens) (UniProt P0DMS8).
T3 sequence (whole entry): T1 sequence (P0DMS8 whole entry)
Kind of assay: Antagonist activity at recombinant human adenosine A3 receptor expressed in CHO cells assessed as forskolin-induced intracellular cAMP production preincubated for 45 mins followed by forskolin challenge measured after 15 mins by liquid scintillation counting analysis in presence of rolipram and adenosine deaminase relative to NECA. More on the design: scale not given: the % may be the effect or the level left. In kind it is functional, cell-based. In a few lines:
(§2)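 CHO cells stably expressing hA3AR, plated 24 h, washed in DMEM/50 mM HEPES pH 7.4, treated with agonists and/or test compounds plus rolipram 10 μM and adenosine deaminase 3 U/mL. Forskolin 10 μM added after 45 min, incubation continued 15 min. Lysed in 0.1 M HCl. cAMP quantified by [3H]cAMP (2 nM)–PKA competitive binding, GF/C filtration, scintillation counting. Expressed relative to NECA full agonist (100%). Curves from three determinations.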

Assay [5] deals with T4, Adenosine receptor A3 (Rattus norvegicus, UniProt P28647).
T4 sequence (P28647 whole entry): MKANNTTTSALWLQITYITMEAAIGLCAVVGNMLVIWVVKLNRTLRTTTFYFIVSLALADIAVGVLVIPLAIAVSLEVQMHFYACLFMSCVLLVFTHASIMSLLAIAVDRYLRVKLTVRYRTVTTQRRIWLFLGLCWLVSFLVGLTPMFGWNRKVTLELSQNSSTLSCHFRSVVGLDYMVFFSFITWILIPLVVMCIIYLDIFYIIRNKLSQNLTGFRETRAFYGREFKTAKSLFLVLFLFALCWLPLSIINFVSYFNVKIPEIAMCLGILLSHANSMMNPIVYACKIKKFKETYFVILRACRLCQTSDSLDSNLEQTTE
The experiment in a line: Displacement of [125I]-I-AB-MECA from rat adenosine A3 receptor expressed in RBL-2H3 cells after 60 mins by gamma counting analysis. The assay is classed as cell-based.

Assay [6] concerns the target T5, Adenosine receptor A1 (Homo sapiens) (UniProt P30542).
T5 sequence (whole entry): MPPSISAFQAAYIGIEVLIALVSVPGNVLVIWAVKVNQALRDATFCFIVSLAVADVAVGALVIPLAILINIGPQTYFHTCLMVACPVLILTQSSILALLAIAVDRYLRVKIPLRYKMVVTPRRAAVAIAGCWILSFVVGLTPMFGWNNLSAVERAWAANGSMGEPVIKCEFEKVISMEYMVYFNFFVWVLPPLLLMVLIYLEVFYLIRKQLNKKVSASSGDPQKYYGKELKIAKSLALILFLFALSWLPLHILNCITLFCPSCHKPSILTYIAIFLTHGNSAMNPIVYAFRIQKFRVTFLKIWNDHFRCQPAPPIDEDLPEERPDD
The experiment in a line: Displacement of [3H]-R-PIA from recombinant human adenosine A1 receptor expressed in CHO cells at 10 uM after 60 mins by scintillation counting analysis relative to control. In kind it is cell-based.

The target in assay [7] is T1, Adenosine receptor A3. The experiment in a line: Partial agonist activity at recombinant human adenosine A3 receptor expressed in CHO cells assessed as […] of forskolin-induced intracellular cAMP production preincubated for 45 mins followed by forskolin challenge measured after 15 mins by liquid scintillation counting analysis in presence of rolipram and adenosine deaminase. The assay is classed as functional, cell-based. In a few lines:
as §2

In assay [8] the target is T6, Adenosine receptor A2b (Homo sapiens) (UniProt P29275).
T6 sequence (whole entry): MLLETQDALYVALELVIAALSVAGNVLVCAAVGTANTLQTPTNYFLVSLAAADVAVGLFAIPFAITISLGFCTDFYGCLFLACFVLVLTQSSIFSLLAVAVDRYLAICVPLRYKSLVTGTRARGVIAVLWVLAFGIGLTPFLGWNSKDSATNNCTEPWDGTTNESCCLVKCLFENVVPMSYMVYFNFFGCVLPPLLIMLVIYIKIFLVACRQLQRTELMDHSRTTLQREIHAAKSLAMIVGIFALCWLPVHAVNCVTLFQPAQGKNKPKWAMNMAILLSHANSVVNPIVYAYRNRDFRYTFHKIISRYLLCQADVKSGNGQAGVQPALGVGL
The experiment in a line: Agonist activity at recombinant human adenosine A2B receptor expressed in CHO cells assessed as activation of intracellular cAMP production at 10 uM in presence of rolipram and adenosine deaminase relative to NECA. The assay is classed as functional, cell-based. In a few lines:
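CHO cells stably expressing hA2BAR, plated 24 h, washed in DMEM with 50 mM HEPES pH 7.4, then exposed to compounds with rolipram 10 μM and adenosine deaminase 3 U/mL (no forskolin). Lysed in 0.1 M ice-cold HCl. cAMP measured by competitive binding of [3H]cAMP (2 nM) to protein kinase A against a 0–16 pmol standard curve, filtration, scintillation counting.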

In assay [9] the target is T3, Adenosine receptor A3 (Homo sapiens). Kind of assay: Partial agonist activity at recombinant human adenosine A3 receptor expressed in CHO cells assessed as stimulation of forskolin-induced intracellular cAMP production at 10 uM preincubated for 45 mins followed by forskolin challenge measured after 15 mins by liquid scintillation counting analysis in presence of rolipram and adenosine deaminase relative to NECA. In kind it is functional, cell-based. In a few lines: as §2

Another assay deals with T7, Adenosine receptor A1 (Homo sapiens, UniProt P30542).
T7 sequence (P30542 whole entry): T5 sequence (whole entry)
Kind of assay: Displacement of [3H]-R-PIA from recombinant human adenosine A1 receptor expressed in CHO cells after 60 mins by scintillation counting analysis. The assay is classed as cell-based.

The target of assay [10] is T2, Adenosine receptor A2a. The experiment in a line: Displacement of [3H]-CGS21680 from human adenosine A2A receptor expressed in HEK293 cells at 10 uM after 60 mins by scintillation counting analysis relative to control. In kind it is cell-based. In a few lines:
as §1

SMILES strings stand for the structures. Where only a bound is given, the exact number is not on record here.

T2 sequence (P29274 whole entry): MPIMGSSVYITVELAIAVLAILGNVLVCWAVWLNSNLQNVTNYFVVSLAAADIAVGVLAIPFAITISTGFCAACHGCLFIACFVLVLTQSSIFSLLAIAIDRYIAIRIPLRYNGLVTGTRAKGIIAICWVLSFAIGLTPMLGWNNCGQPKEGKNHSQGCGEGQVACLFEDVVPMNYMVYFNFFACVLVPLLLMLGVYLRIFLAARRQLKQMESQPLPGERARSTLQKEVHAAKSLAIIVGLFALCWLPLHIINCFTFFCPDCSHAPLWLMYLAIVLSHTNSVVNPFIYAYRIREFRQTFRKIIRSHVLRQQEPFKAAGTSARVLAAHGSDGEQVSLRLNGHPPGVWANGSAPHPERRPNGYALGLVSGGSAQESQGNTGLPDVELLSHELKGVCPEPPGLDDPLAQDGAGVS

Consider `CCCCC#Cc1nc(NCc2cccc(I)c2)c2ncn([C@H]3[C@H](O)[C@H](O)[C@@H]4C[C@@H]43)c2n1`, for which the inhibitory constant (Ki) came out at 12 nM at Adenosine receptor A3 [1], 2530 nM on Adenosine receptor A2a [3] and 26 nM on Adenosine receptor A3 [5]. Besides, the IC50 in [2] is 7880 nM. For the same molecule, the Activity in assay [4] is < 5%. In addition, the inhibition in assay [6] stood at 48%.

Take `CCCCC#Cc1nc(NC)c2ncn([C@H]3[C@H](O)[C@H](O)[C@@H]4C[C@@H]43)c2n1`: the Ki stood at 4.9 nM at Adenosine receptor A3 [1], 7490 nM at Adenosine receptor A2a [3] and 231 nM at Adenosine receptor A3 [5]. The IC50 in assay [2] turned out to be 830 nM. The EC50 on Adenosine receptor A3 [7] is 45.8 nM. The Activity in assay [8] amounted to 15.7%. Also, in assay [6], the inhibition worked out at 14%. The max activation in [9] worked out at 29.1%.

Consider `CCCCC#Cc1nc(NC2CC2)c2ncn([C@H]3[C@H](O)[C@H](O)[C@@H]4C[C@@H]43)c2n1`, for which the Ki was found to be 9.2 nM at Adenosine receptor A3 [1], 2200 nM on Adenosine receptor A2a [3], 2170 nM at Adenosine receptor A1 and 39 nM at Adenosine receptor A3 [5]. The IC50 in [2] came to 11800 nM.

Consider `CCCCC#Cc1nc(N)c2ncn([C@H]3[C@H](O)[C@H](O)[C@@H]4C[C@@H]43)c2n1`, for which the Ki on Adenosine receptor A3 [1] stood at 16.2 nM; on Adenosine receptor A2a [3], 100 nM; at Adenosine receptor A3 [5], 65 nM. In assay [2], the IC50 came out at 6120 nM. Moreover, the inhibition in [6] is 29%.

As for `CCCCC#Cc1nc(NCC)c2ncn([C@H]3[C@H](O)[C@H](O)[C@@H]4C[C@@H]43)c2n1`, the Ki at Adenosine receptor A3 [1] amounted to 6.7 nM; at Adenosine receptor A2a [3] it was 2860 nM; at Adenosine receptor A3 [5] it was 176 nM. The concentration for half-maximal inhibition (IC50) in [2] was 840 nM. In addition, in assay [6], the inhibition came out at 31%.

With `CCCCC#Cc1nc(NC2CCCC2)c2ncn([C@H]3[C@H](O)[C@H](O)[C@@H]4C[C@@H]43)c2n1`, the Ki on Adenosine receptor A3 [1] was determined as 160 nM; on Adenosine receptor A2a [3], 1760 nM; at Adenosine receptor A1, 1580 nM; on Adenosine receptor A3 [5], 58 nM. Moreover, the IC50 in assay [2] was > 50000 nM.

Consider `CCCCC#Cc1nc(NCc2cccc(Br)c2)c2ncn([C@H]3[C@H](O)[C@H](O)[C@@H]4C[C@@H]43)c2n1`, for which the Ki was 8.6 nM on Adenosine receptor A3 [1], 3150 nM on Adenosine receptor A2a [3] and 59 nM at Adenosine receptor A3 [5]. Also, the IC50 in assay [2] amounted to 10400 nM. Also, the Activity in assay [4] is < 5%. The inhibition in assay [6] came to 38%.

With `CCCCC#Cc1nc(NCc2cccc(Cl)c2)c2ncn([C@H]3[C@H](O)[C@H](O)[C@@H]4C[C@@H]43)c2n1`, the values for the Ki at Adenosine receptor A3 [1], on Adenosine receptor A2a [3] and on Adenosine receptor A3 [5] were 7.8 nM, 3310 nM and 10.7 nM, respectively. For the same molecule, in assay [2], the IC50 amounted to 2870 nM. For the same molecule, the Activity in assay [4] is < 5%. Besides, the inhibition in assay [6] came to 19%.

For the molecule `CCCCC#Cc1nc(NCc2cccc(F)c2)c2ncn([C@H]3[C@H](O)[C@H](O)[C@@H]4C[C@@H]43)c2n1`, the Ki turned out to be 16 nM on Adenosine receptor A3 [1] and 43 nM at Adenosine receptor A3 [5]. Also, the IC50 in assay [2] stood at 3170 nM. The values for the inhibition (in assay [6]; at Adenosine receptor A2a [10]) were 21% and 27%, respectively.

Source of the values: ChEMBL document CHEMBL3124893 (J Med Chem, 2014).
